How the values were obtained:
[1] = Drug excretion in Sprague-Dawley rat feces treated with 20(S)-protopanaxadiol at 100 mg/kg/day, po qd for 11 days administered via gavage by liquid chromatography-electrospray ionization ion trap mass spectrometry; format: ADME, organism-based; parameters: route oral; conditions: in vivo, 264 h
Procedure, shortened: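 PPD given by gavage at 10 mg/ml in 0.5% carboxymethyl cellulose sodium, 0.5% polysorbate-80 and 99% saline; 20 rats, one per metabolic cage. Feces collected over 0–288 h (48 h after last dose), blanks taken before dosing, frozen at -20°C.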

[2] = test system: Hepatocyte; experiment: Drug level in human hepatocytes treated with 20(S)-protopanaxadiol at 50 uM after 180 mins by liquid chromatography-electrospray ionization ion trap mass spectrometry; format: ADME, cell-based; conditions: 3 h
Procedure, shortened: (§1)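 Human hepatocytes (2 million cells/ml) in Williams' E medium with substrate 50 µM, 0.5% (v/v) final MeOH, 37°C for 3 h. Negative controls were substrate at 0 h and no substrate at 3 h. Quenched with equal volume acetonitrile, in duplicate. Methanol was added, then centrifugation, dry-down and reconstitution. Analysed by C8 reversed-phase LC with formic acid/methanol–ammonium acetate gradient, ESI ion trap MSⁿ, m/z 100–800.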

[3] = test system: Liver microsome; experiment: Retention time of the compound in mixed human liver microsomes treated with 20(S)-protopanaxadiol at 50 uM after 60 mins by liquid chromatography-electrospray ionization ion trap mass spectrometry; format: ADME; conditions: 1 h
Procedure, shortened: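 Pooled HLM protein 1.0 mg/ml with substrate 50 µM in 100 mM potassium phosphate pH 7.4, 0.1% (v/v) final MeOH. Preincubated 3 min at 37°C, started with 2.0 mM NADPH, incubated 60 min. Stopped with equal volume ice-cold acetonitrile. Controls lacked NADPH or substrate, in duplicate. Analysed on C8 reversed-phase column, formic acid methanol/ammonium acetate gradient, ESI ion trap MSⁿ.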

[4] = test system: Liver microsome; experiment: Drug metabolism in mixed human liver microsomes assessed as metabolite 7-2 ((2S,3S,4S,5R,6S)-6-(2-((2R,5S)-5-((3S,5R,8R,9R,10R,12R,14R,17S)-3,12-dihydroxy-4,4,8,10,14-pentamethylhexadecahydro-1H-cyclopenta[a]phenanthren-17-yl)-5-methyltetrahydrofuran-2-yl)propan-2-yloxy)-3,4,5-trihydroxytetrahydro-2H-pyran-2-carboxylic acid) formation at 50 uM after 120 mins by liquid chromatography-electrospray ionization ion trap mass spectrometry in presence of UDPGA; format: ADME
Procedure, shortened: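 Pooled human liver microsomes, 1.0 mg/ml protein, in 50 mM Tris-HCl pH 7.4 with 10 mM MgCl₂, 2 mM UDPGA and 25 µg/mL alamethicin. Preincubated 3 min at 37°C, started with substrate 50 µM (final MeOH 0.1%), run 120 min, stopped with ice-cold acetonitrile. Time-0 controls; duplicates. Analysed by LC/ESI ion-trap MSn.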

[5] = Retention time of the compound treated with 20(S)-protopanaxadiol at 100 uM measured after 60 mins by liquid chromatography-electrospray ionization ion trap mass spectrometry in presence of 10 uM 3-chloroperoxybenzoic acid; format: physicochemical; conditions: 1 h
Procedure, shortened: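 PPD 100 µM oxidised chemically with m-CPBA 10 µM in CH₂Cl₂, stirred at room temperature for 15 and 60 min. Mixture poured into Na₂CO₃-saturated ice water and extracted three times with ether before LC/MS analysis.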

[6] = test system: Hepatocyte; experiment: Retention time of the compound in human hepatocytes treated with 20(S)-protopanaxadiol at 50 uM after 180 mins by liquid chromatography-electrospray ionization ion trap mass spectrometry; format: ADME, cell-based; conditions: 3 h; procedure, shortened: as §1

Row | SMILES | Drug excretion [1] | Drug metabolism [2] | Retention_time [3] [min] | Retention_time [6] [min] | Drug metabolism [4] | Retention_time [5] [min]
1 | CC(C)(O)[C@H]1CC[C@@](C)([C@H]2CC[C@]3(C)[C@@H]2[C@H](O)C[C@@H]2[C@@]4(C)CCC(=O)C(C)(C)[C@@H]4CC[C@]23C)O1 | metabolite_detected | metabolite_detected | 19.7 | – | – | –
2 | CC(C)(O)[C@H]1CC[C@@](C)([C@H]2CC[C@]3(C)[C@@H]2[C@H](O)C[C@@H]2[C@@]4(C)CC[C@H](O)C(C)(C)[C@@H]4CC[C@]23C)O1 | metabolite_detected | metabolite_detected | 19.8 | – | metabolite_detected | 19.8

Further lines, with some results ahead:

Row | Drug excretion [1] | Drug metabolism [2] | Retention_time [3] [min] | Retention_time [6] [min] | SMILES | Drug metabolism [4] | Retention_time [5] [min]
3 | metabolite_detected | metabolite_detected | 19.1 | – | CC(C)(O)[C@@H]1CC[C@@](C)([C@H]2CC[C@]3(C)[C@@H]2[C@H](O)C[C@@H]2[C@@]4(C)CCC(=O)C(C)(C)[C@@H]4CC[C@]23C)O1 | – | –
4 | – | – | – | 13.2 | CC(C)(O)[C@@H](O)CC[C@](C)(O)[C@H]1CC[C@]2(C)[C@@H]1[C@H](O)C[C@@H]1[C@@]3(C)CC[C@H](O)C(C)(C)[C@@H]3CC[C@]12C | – | –
5 | metabolite_detected | metabolite_detected | 18.7 | – | CC1(C)O[C@H]1CC[C@](C)(O)[C@H]1CC[C@]2(C)[C@@H]1[C@H](O)C[C@@H]1[C@@]3(C)CC[C@H](O)C(C)(C)[C@@H]3CC[C@]12C | – | 18.7
